Active and inactive are the calls of the source. The calls are words filed in the database; no cut-off is given here.
How the values were obtained:
[1] = test system: Streptococcus pyogenes; test: Induction of nga mRNA expression in drug-resistant Streptococcus pyogenes D2TY at 1 ug/ml by Northern blot analysis; type: functional, organism-based
Outline: (§1)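 Cells grown static at 37°C in 5 ml BHI-YE, with 1 μg/ml CLI or none added at inoculation, and harvested at OD660 ≈0.8 (late log). Total RNA was DNase-treated. About 1 μg was run on 1% agarose with 1.1 M formaldehyde and blotted to nylon. Probes were 32P-labeled nga, slo, ska, covS or covR DNA, quantified by autoradiography/bioimaging. Triplicate assays from at least two independent cultures.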

[2] = test system: Streptococcus pyogenes; test: Antibacterial activity against Streptococcus pyogenes D2TY; type: functional
Outline: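 MICs of clindamycin hydrochloride determined for S. pyogenes M1 strain D2TY (STSS clinical isolate) by broth microdilution and by Etest, following CLSI guidelines. Bacteria grown at 37°C without agitation in brain heart infusion broth with 0.3% yeast extract. Resistance breakpoint taken as MIC above 1 μg/ml.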

[3] = test system: Streptococcus pyogenes; test: Decrease in ska mRNA expression in drug-resistant Streptococcus pyogenes D2TY isogenic delta covS mutant in BHI-YE supplemented medium at 1 ug/ml by Northern blot analysis; type: functional, organism-based; outline: as §1
[4] = test system: Streptococcus pyogenes; test: Induction of covS mRNA expression in drug-resistant Streptococcus pyogenes D2TY in BHI-YE supplemented medium at 1 ug/ml by Northern blot analysis; type: functional, organism-based; outline: as §1
[5] = test system: Streptococcus pyogenes; test: Decrease in slo mRNA expression in drug-resistant Streptococcus pyogenes D2TY isogenic delta covS mutant in BHI-YE supplemented medium at 1 ug/ml by Northern blot analysis; type: functional, organism-based; outline: as §1
[6] = test system: Streptococcus pyogenes; test: Decrease in Ska protein production in drug-resistant Streptococcus pyogenes D2TY isogenic delta covS mutant in BHI-YE supplemented medium at 1 ug/ml by Western blot analysis; type: functional, organism-based
Outline: (§2)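 Strain D2TY or its covS knockout, grown from −80°C stock at 37°C without agitation in 5 ml BHI-YE (0.3% yeast extract) containing protease inhibitor E-64, with or without 1 μg/ml CLI. Supernatant proteins run on SDS-PAGE and blotted to PVDF. Rabbit anti-Slo, anti-Nga or anti-Ska (1:2,000) applied for 16 h at room temperature. HRP goat anti-rabbit IgG (1:2,000) used as secondary. Triplicate assays from at least two independent cultures.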

[7] = test system: Streptococcus pyogenes; test: Induction of slo mRNA expression in drug-resistant Streptococcus pyogenes D2TY at 1 ug/ml by Northern blot analysis; type: functional, organism-based; outline: as §1
[8] = test system: Streptococcus pyogenes; test: Induction of ska mRNA expression in drug-resistant Streptococcus pyogenes D2TY at 1 ug/ml by Northern blot analysis; type: functional, organism-based; outline: as §1
[9] = test system: Streptococcus pyogenes; test: Induction of covR mRNA expression in drug-resistant Streptococcus pyogenes D2TY delta covS mutant at 1 ug/ml by Northern blot analysis; type: functional, organism-based; outline: as §1
[10] = test system: Streptococcus pyogenes; test: Induction of Slo protein production in drug-resistant Streptococcus pyogenes D2TY at 1 ug/ml by Western blot analysis; type: functional, organism-based; outline: as §2
[11] = test system: Streptococcus pyogenes; test: Decrease in Nga protein production in drug-resistant Streptococcus pyogenes D2TY isogenic delta covS mutant in BHI-YE supplemented medium at 1 ug/ml by Western blot analysis; type: functional, organism-based; outline: as §2
[12] = test system: Streptococcus pyogenes; test: Induction of Ska protein production in drug-resistant Streptococcus pyogenes D2TY at 1 ug/ml by Western blot analysis; type: functional, organism-based; outline: as §2
[13] = test system: Streptococcus pyogenes; test: Induction of Nga protein production in drug-resistant Streptococcus pyogenes D2TY at 1 ug/ml by Western blot analysis; type: functional, organism-based; outline: as §2
[14] = test system: Streptococcus pyogenes; test: Induction of two-component sensor kinase CovS expression in drug-resistant Streptococcus pyogenes D2TY delta covS mutant at 1 ug/ml by Northern blot analysis; type: functional, organism-based; outline: as §1
[15] = test system: Streptococcus pyogenes; test: Decrease in nga mRNA expression in drug-resistant Streptococcus pyogenes D2TY isogenic delta covS mutant in BHI-YE supplemented medium at 1 ug/ml by Northern blot analysis; type: functional, organism-based; outline: as §1
[16] = test system: Streptococcus pyogenes; test: Decrease in Slo protein production in drug-resistant Streptococcus pyogenes D2TY isogenic delta covS mutant in BHI-YE supplemented medium at 1 ug/ml by Western blot analysis; type: functional, organism-based; outline: as §2
[17] = test system: Streptococcus pyogenes; test: Induction of covS mRNA expression in drug-resistant Streptococcus pyogenes D2TY delta covS mutant at 1 ug/ml by Northern blot analysis; type: functional, organism-based; outline: as §1

CCC[C@@H]1C[C@@H](C(=O)N[C@@H]([C@H]2O[C@H](SC)[C@H](O)[C@@H](O)[C@H]2O)[C@H](C)Cl)N(C)C1.Cl [CLINDAMYCIN HYDROCHLORIDE]
Activity [1]: Active | MIC [2]: 256 µg/mL | Activity [3]: Active | Activity [4]: Active | Activity [5]: Active | Activity [6]: Active | Activity [7]: Active | Activity [8]: Active | Activity [9]: inactive | Activity [10]: Active | Activity [11]: Active | Activity [12]: Active | Activity [13]: Active | Activity [14]: inactive | Activity [15]: Active | Activity [16]: Active | Activity [17]: inactive
